High-throughput results as filed in PubChem BioAssay.
TRPC6 inhibitor = blocks the mouse TRPC6 cation channel; Q61143; 1.1% of 310,000 active; HEK293-TRPC6, membrane potential dye, ACh-evoked depolarization; hits give low values; B-score at 10 µM;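 active = B-score under library mean minus 3 SD, initial fluorescence not abnormally high, positive integrated signal ratio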;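 note: B-score derived from integrated fluorescence ratio over the kinetic read; more negative B-score means stronger inhibition of depolarization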
TRPC4 inh = inhibitors of mouse TRPC4 channel; HEK293 TRPC4beta/mu-opioid, DAMGO-evoked Fluo4 calcium flux; hits give low values; AID 2247; Q9QUQ5; 0.39% of 300,000 active; B-score at 10 µM;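 active = B-score over 3 SD under the library average, no early fluorescence shift, positive overall ratio signal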
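Test system – stable TRPC4beta/mu-opioid receptor HEK293 cells · Probe or stimulus – DAMGO, a submaximal dose followed by a maximal one · Dosing – one concentration per compound · Signal – Fluo4 calcium fluorescence by kinetic imaging, 5 s 1 Hz baseline · Evaluation – per-well B score of integrated baseline-normalized Fluo4 ratio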
TRPC4 potent = TRPC4 (mouse) allosteric potentiation; AID 2227; Q9QUQ5; 0.42% of 310,000 active; B-score at 10 µM; HEK293 TRPC4beta/mu-opioid, DAMGO EC20, Fluo-4 Ca2+ flux; hits give high values;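 active = B-score of calcium response area above 5 SD of library B-scores, with initial fluorescence ratio within 5 SD of library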;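 note: B-score of integrated fluorescence ratio over time as area under calcium response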
TRPC6 activator = activates the mouse TRPC6 cation channel; Q61143; HEK293-TRPC6 membrane potential dye fluorescence; hits give high values; B-score at 10 µM; 0.13% of 310,000 active; AID 2550;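 active = B-score of the integrated fluorescence ratio above library mean plus 3 SD, and starting fluorescence ratio within library mean plus 5 SD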;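 note: higher score means more depolarization so channel activation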
TRPC4 agonist = TRPC4 (mouse) channel activation | Q9QUQ5 | HEK293 TRPC4beta/mu-opioid, Fluo4 calcium fluorescence; hits give high values | B-score at 10 µM | 0.49% of 310,000 active;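 active = B-score above 5 SD of library B-scores, and initial fluorescence ratio not above library mean plus 5 SD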;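 note: positive B-score marks a calcium rise read as TRPC4 activation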
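System – HEK293 cells stably co-expressing mouse TRPC4beta and mu-opioid receptor · Signal – Fluo4 calcium-sensitive dye fluorescence, kinetic, 1 Hz baseline · Benchmarks – buffer (low) and maximal DAMGO (high) · Read-out – B score of integrated fluorescence ratio per well · Incubation – dye loading 45 min room temperature, 110 s kinetic read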
TRPC4 sel inh 2 = second selectivity test of TRPC6 inhibitors: effect on mouse TRPC4; shares compounds with TRPC6 inhibitor; HEK293 TRPC4/MOR, membrane potential dye fluorescence; channel activated by saturating DAMGO dose; inhibition, % at 10 µM; 42% of 920 active;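 active = compounds whose fluorescence signal differed from control wells by over 3 SD, either direction, in both duplicate plates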
TRPC4 spec = selectivity of TRPC6 inhibitors: effect on mouse TRPC4 | shares compounds with TRPC6 inhibitor | HEK293 TRPC4/mu-opioid, membrane potential fluorescence | activity change, negative = inhibition, % at 10 µM | 61% of 920 active;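 active = rise or fall in signal beyond 3 SD of buffer-only wells in both replicate plates, either sign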;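 note: integrated kinetic ratio of fluorescence range over baseline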
HEK293 MPD ctr 2-1 = parental HEK293 nonspecific activity of TRPC6 inhibitors, second screen; shares compounds with TRPC6 inhibitor; parental HEK293 membrane potential dye fluorescence; maximal acetylcholine challenge after compound addition; signal change vs control, % at 10 µM; 31% of 920 active; AID 2779;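 active = membrane potential signal moving either way by over 3 SD of the maximum-effect control, in both duplicate plates, meaning non-specific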
HEK293 MPD ctr-1 = checks TRPC6 inhibitor effects in parental HEK293 cells | 60% of 920 active | shares compounds with TRPC6 inhibitor | membrane potential signal change, % at 10 µM | parental HEK293 membrane potential dye fluorescence;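 active = membrane potential signal shifting up or down by more than 3 SD of buffer-only wells, on both duplicate plates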
HEK293 MPD ctr-2 = parental HEK293 nonspecific activity of TRPC6 modulators | shares compounds with TRPC6 inhibitor | membrane potential dye fluorescence | membrane potential signal change, % at 10 µM | 51% of 2,400 active;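 active = membrane potential signal moves up or down beyond 5 SD from buffer-only wells, on both duplicate plates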
HEK293 MPD ctr 2-2 = second check of TRPC6 modulator effects in parental HEK293 cells; 14% of 2,400 active; membrane potential dye fluorescence; after compound, maximal acetylcholine stimulation; AID 488926; shares compounds with TRPC6 inhibitor; inhibition, % at 10 µM;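 active = membrane potential signal drops by more than 5 SD from the mean control signal, in both duplicate plates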;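 note: plate controls were acetylcholine ECmax control wells for no effect and buffer only wells for full effect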
TRPC4/MOR mod = tests whether TRPC6 modulators also affect mouse TRPC4. HEK293 TRPC4/mu-opioid, membrane potential fluorescence. percent change from control (negative = decrease, positive = increase), % at 10 µM. 69% of 2,400 active. shares compounds with TRPC6 inhibitor;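 active = membrane potential signal moved up or down beyond 5 SD of buffer control wells, in both duplicate plates, actives on both sides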;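 note: plate controls were assay buffer wells for no effect and DAMGO maximal-effect wells for full effect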
TRPC4/MOR inh 2 = second selectivity test of TRPC6 modulators against mouse TRPC4; shares compounds with TRPC6 inhibitor; HEK293 TRPC4/mu-opioid, membrane potential dye fluorescence; stimulated with maximal-effect DAMGO; inhibition, % at 10 µM; 55% of 2,400 active; AID 488928;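 active = drop in membrane potential signal beyond 5 SD of the control wells in both duplicate plates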;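 note: TRPC4 counter screen for TRPC6 hits run under conditions tuned for TRPC6 not TRPC4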
TRPC6 inh conf = mouse TRPC6 inhibitor confirmation. inhibition, % at 10 µM. HEK293-TRPC6, membrane potential dye, ACh-evoked depolarization. shares compounds with TRPC6 inhibitor. AID 488960. 43% of 3,300 active;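 active = fluorescence ratio falls more than 5 SD below the full-stimulation control mean, in both duplicate runs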;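 note: integrated fluorescence ratio of peak minus minimum over baseline after agonist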
TRPC6 act confirm = confirmation of mouse TRPC6 activators | shares compounds with TRPC6 inhibitor | HEK293-TRPC6 membrane potential dye fluorescence, FDSS | activation, % at 10 µM | 11% of 2,800 active | AID 488961;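 active = ratio signal rise beyond 5 SD above unstimulated control wells' mean, seen in both duplicate runs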;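 note: plate controls were buffer EC0 wells for no effect and acetylcholine ECmax response for full effect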
An asterisk follows results filed as active; i = inactive; . = no result shown; + = active, no number. A selection: hits, their analogues and other compounds. The true share with any hit is near 2.3%.

SMILES	TRPC6 inhibitor	TRPC4 inh	TRPC4 potent	TRPC6 activator	TRPC4 agonist	HEK293 MPD ctr-2	HEK293 MPD ctr 2-2	TRPC4/MOR mod	TRPC4/MOR inh 2	TRPC6 inh conf	TRPC6 act confirm	others
CCCCOc1ccc(Br)cc1CSC(=N)N	-6.9*	i	i	i	i	.	.	.	.	76%*	i	TRPC4 sel inh 2=18%*;TRPC4 spec=4.3%*;HEK293 MPD ctr 2-1=i;HEK293 MPD ctr-1=6.7%*
COc1ccc2nc(C)cc(N3CC(C)OC(C)C3)c2c1 (stereo not given)	i	i	i	i	i	.	.	.	.	.	.
C/C(=N\NC1=NCCN1)c1ccc(Cl)cc1	i	i	i	i	i	.	.	.	.	.	.
CCCCOc1c(Cl)cc(CNC(C)(C)CO)cc1OCC	i	i	i	i	i	.	.	.	.	.	.
CC(C)(C)c1ccc(-c2cn(-c3ccc(Br)cc3)c3[n+]2CCCS3)cc1	i	i	i	i	i	.	.	.	.	.	.
Cn1c(SCC(=O)NCCc2ccccc2)ncc(C(=O)Nc2ccccc2)c1=O	i	i	i	i	i	.	.	.	.	.	.
O=[N+]([O-])c1cccc(-c2cc3cccc[n+]3cc2-c2cccc([N+](=O)[O-])c2)c1	-10*	i	i	i	i	-395%*	i	-74%*	70%*	56%*	i
Cc1cc2nc3s/c(=C/c4ccc(-c5ccccc5C(=O)O)o4)c(=O)n3c2cc1C	i	i	12*	56*	143*	+	i	395%*	i	i	720%*
CN(C)C(CNC(=O)c1cccc(NS(=O)(=O)c2ccc(Br)cc2)c1)c1ccco1 (stereo not given)	-5.7*	i	i	i	i	i	i	9.5%*	i	i	i
O=C(CSc1nnc(-c2ccco2)n1Cc1ccccc1)OC1CCCCC1	i	i	i	12*	i	382%*	i	53%*	52%*	i	86%*
CC(=O)N1c2ccc(S(=O)(=O)NCC3CCC(C(=O)NCc4ccccc4)CC3)cc2CC1C (stereo not given)	i	i	i	i	i	.	.	.	.	.	.
Cc1ccccc1-c1nc(CS(=O)(=O)CC(=O)NCCCN2CCOCC2)c(C)o1	i	i	i	i	i	.	.	.	.	.	.
COc1ccc(NC(=O)COC(=O)C2CCN(S(=O)(=O)c3cccs3)CC2)cc1	i	i	i	i	i	.	.	.	.	.	.
COC(=O)c1[nH]c2ccc(Br)cc2c1NC(=O)C(C)N1CCN(C2CCCCC2)CC1 (stereo not given)	-7.6*	i	i	i	i	.	.	.	.	88%*	i	TRPC4 sel inh 2=42%*;TRPC4 spec=-18%*;HEK293 MPD ctr 2-1=29%*;HEK293 MPD ctr-1=-144%*
N#Cc1cccc(C(c2nnnn2CCc2ccccc2)N2CCN(C3CCCCC3)CC2)c1 (stereo not given)	-5*	i	i	i	i	i	i	i	70%*	54%*	i
COc1ccccc1NC(=O)COc1ccc(Br)cc1CNC1CCCC1	-7.6*	i	i	i	i	.	.	.	.	i	i	TRPC4 sel inh 2=54%*;TRPC4 spec=14%*;HEK293 MPD ctr 2-1=238%*;HEK293 MPD ctr-1=9.8%*
Cc1cccc(C(=O)NC(=S)NNC(=O)c2ccc(Cl)cc2)c1	i	i	i	i	i	.	.	.	.	.	.
Cc1ccc(F)cc1NC(=O)N1CCN(c2ccnc3cc(Cl)ccc23)CC1	-5.3*	i	i	i	i	-94%*	i	-24%*	i	i	i
CCCCCCCCCCCCOC(=O)C[N+](C)(C)C	-6.9*	-6*	i	i	i	.	.	.	.	56%*	i	TRPC4 sel inh 2=i;TRPC4 spec=0.8%*;HEK293 MPD ctr 2-1=324%*;HEK293 MPD ctr-1=i
O=[N+]([O-])c1ccc(C[n+]2cc(-c3ccc(Cl)c(Cl)c3)n3c2CCCCC3)cc1	i	i	i	i	i	.	.	.	.	.	.
CCN(CC)CCCN(C(=O)c1ccccc1F)c1nc(-c2ccc(OC)cc2)cs1	-7.1*	i	i	i	i	.	.	.	.	51%*	i	TRPC4 sel inh 2=47%*;TRPC4 spec=i;HEK293 MPD ctr 2-1=i;HEK293 MPD ctr-1=-0.1%*
S=c1[nH]nc(-c2ccccc2Cl)n1/N=C/C=C/c1ccco1	-6*	i	i	i	i	i	i	i	i	44%*	i
CCOc1ccccc1N1CCN(C/C=C/c2ccc(N(C)C)cc2)CC1	-6.5*	i	i	i	i	i	i	i	66%*	50%*	i
CN(C)CCCN(C(=O)COc1ccccc1)c1nc2c(F)cccc2s1	-5*	i	i	i	i	i	i	-16%*	84%*	38%*	i
Cc1ccc(C(=O)Nc2cccc(NC(=O)c3cccs3)c2)c(C)c1	i	i	i	i	i	.	.	.	.	.	.
